pIC50: −log10 of the molar value. Values belong to the compound of their own block, whether it stands above or below them.
Assays:
Gamma-secretase [1] = experiment: Modulation of gamma secretase in human H4 cells expressing human wild type APP assessed as inhibition of amyloid beta 42 production after 22 hrs by electrochemiluminescence assay; format: cell-based
Method in brief: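 H4 cells overexpressing human APPwt, 10,000/well, were exposed to compound 22 h at 37°C, 5% CO2. Supernatant was diluted with medium on an MSD anti-Aβ42 plate and detected with S-tag 6E10 (1:50, 1 h). Read-out was electrochemiluminescence.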

Gamma-secretase [2] = experiment: Modulation of gamma-secretase in human E6 cells expressing HeLaTetON-NotchdeltaE-NLuc/CLuc-RBP assessed as notch cleavage after 16 hrs by bioluminescence assay; format: ADME, cell-based
hERG (KCNH2) [3] = target: T1, hERG (KCNH2) (Homo sapiens, UniProt Q12809); experiment: Inhibition of human ERG at 1 uM by patch clamp assay relative to control
T1 sequence (Q12809 whole entry): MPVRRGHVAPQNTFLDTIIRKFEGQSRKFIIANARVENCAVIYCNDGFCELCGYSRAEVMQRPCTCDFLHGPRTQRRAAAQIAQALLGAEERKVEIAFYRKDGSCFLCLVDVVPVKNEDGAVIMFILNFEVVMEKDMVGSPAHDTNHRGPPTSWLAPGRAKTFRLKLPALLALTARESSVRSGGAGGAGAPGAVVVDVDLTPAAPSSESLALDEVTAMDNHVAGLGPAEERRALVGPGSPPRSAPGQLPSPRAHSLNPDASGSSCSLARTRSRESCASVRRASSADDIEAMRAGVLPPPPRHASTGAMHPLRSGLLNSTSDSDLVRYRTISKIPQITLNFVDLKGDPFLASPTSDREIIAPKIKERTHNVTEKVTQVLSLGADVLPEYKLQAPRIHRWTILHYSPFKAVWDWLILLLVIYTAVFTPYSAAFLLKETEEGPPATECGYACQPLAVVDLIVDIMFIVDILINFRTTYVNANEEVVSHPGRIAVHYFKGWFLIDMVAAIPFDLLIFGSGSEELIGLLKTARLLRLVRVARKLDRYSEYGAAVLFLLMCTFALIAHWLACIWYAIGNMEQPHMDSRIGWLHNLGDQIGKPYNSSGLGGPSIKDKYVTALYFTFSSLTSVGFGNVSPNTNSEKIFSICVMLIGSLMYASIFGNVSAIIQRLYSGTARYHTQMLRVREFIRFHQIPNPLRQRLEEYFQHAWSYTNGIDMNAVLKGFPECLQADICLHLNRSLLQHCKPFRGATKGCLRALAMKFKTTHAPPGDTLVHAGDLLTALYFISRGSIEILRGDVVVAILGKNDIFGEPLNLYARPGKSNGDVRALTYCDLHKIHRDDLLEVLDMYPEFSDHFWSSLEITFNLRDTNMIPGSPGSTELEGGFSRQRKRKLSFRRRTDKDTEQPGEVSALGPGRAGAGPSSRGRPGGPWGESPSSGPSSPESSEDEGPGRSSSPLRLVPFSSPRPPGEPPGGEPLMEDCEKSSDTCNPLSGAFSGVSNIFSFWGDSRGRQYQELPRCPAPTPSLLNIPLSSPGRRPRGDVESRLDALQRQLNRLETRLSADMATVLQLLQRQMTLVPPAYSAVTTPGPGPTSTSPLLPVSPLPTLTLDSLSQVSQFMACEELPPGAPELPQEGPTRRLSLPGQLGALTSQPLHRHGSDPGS

Cytochrome P450 2C19 = Cytochrome P450 2C19 (Homo sapiens, UniProt P33261); experiment: Inhibition of CYP2C19 in human liver microsomes using (S)-mephenytoin as substrate in presence of NADPH by LC-MS/MS analysis; format: ADME
Sequence of Cytochrome P450 2C19 (P33261 whole entry): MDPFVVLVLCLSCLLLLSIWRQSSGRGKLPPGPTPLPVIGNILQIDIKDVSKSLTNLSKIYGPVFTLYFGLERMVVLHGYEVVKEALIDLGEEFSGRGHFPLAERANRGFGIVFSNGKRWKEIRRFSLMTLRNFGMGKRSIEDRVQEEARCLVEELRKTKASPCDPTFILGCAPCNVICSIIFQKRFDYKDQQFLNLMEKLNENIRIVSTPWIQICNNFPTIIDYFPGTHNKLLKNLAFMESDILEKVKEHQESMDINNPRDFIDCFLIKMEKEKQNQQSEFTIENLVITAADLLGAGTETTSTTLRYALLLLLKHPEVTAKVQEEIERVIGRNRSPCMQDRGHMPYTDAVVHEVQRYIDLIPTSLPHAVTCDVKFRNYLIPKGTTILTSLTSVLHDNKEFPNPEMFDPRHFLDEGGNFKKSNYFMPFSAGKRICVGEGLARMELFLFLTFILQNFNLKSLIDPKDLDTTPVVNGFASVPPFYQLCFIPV
Method in brief: (§1)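 Human pooled liver microsomes (0.1 mg/ml) at 37°C in 0.1 M Tris with 5 mM MgCl2. Substrates were dextromethorphan 7 µM (2D6), diclofenac 4 µM (2C9), (S)-mephenytoin 30 µM (2C19) and testosterone 60 µM (3A4). Test compound ran at five concentrations. Reactions were started with 1 mM NADPH and stopped by cooling to 8°C plus acetonitrile. Metabolite was read by LC-MS/MS against an isotope internal standard, relative to no-compound control.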

[4] = Unbound brain concentration in rat brain at 30 mg/kg, po measured after 3 hrs by LC/MS/MS analysis; format: ADME, organism-based; settings: in vivo
Method in brief: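 Unbound brain concentration estimated from unbound plasma exposure 3 h after oral dosing, assuming equal plasma–brain distribution. Plasma sampled after dosing in 0.5% Natrosol/0.01% Tween 80 and quantified by LC/MS/MS.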

Cytochrome P450 2C8 = target: T2, Cytochrome P450 2C8 (Homo sapiens, UniProt P10632); experiment: Inhibition of CYP2C8 in human liver microsomes in presence of NADPH by LC-MS/MS analysis; format: ADME
T2 sequence (P10632 whole entry): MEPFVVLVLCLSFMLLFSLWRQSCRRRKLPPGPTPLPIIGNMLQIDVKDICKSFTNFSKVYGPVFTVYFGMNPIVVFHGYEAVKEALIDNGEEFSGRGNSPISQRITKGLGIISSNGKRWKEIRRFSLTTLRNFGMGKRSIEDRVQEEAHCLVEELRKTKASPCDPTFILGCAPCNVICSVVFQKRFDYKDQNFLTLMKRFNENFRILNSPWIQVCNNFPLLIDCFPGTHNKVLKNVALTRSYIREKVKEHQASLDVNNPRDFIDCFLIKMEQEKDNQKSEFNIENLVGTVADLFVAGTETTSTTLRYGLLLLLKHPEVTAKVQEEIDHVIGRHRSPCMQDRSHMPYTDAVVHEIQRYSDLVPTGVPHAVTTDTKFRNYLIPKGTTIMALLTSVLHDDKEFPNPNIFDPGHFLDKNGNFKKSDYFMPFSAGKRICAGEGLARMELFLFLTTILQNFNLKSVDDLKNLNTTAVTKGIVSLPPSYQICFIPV

[5] = Volume of distribution at steady state in Han Wistar rat at 1 umol/kg, iv administered as bolus by LC/MS/MS analysis; format: ADME, organism-based; settings: in vivo, read-out: Vdss
Method in brief: (§2)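 Female fed Han Wistar rats received the compound as an i.v. solution. Blood was sampled at several time points and EDTA plasma prepared. Plasma levels were quantified by LC/MS/MS after acetonitrile precipitation, and PK parameters were calculated by non-compartmental analysis.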

Cytochrome P450 3A4 = Cytochrome P450 3A4 (Homo sapiens, UniProt P08684); experiment: Inhibition of CYP3A4 in human liver microsomes using testosterone as substrate in presence of NADPH by LC-MS/MS analysis; format: ADME; method in brief: as §1
Sequence of Cytochrome P450 3A4 (P08684 whole entry): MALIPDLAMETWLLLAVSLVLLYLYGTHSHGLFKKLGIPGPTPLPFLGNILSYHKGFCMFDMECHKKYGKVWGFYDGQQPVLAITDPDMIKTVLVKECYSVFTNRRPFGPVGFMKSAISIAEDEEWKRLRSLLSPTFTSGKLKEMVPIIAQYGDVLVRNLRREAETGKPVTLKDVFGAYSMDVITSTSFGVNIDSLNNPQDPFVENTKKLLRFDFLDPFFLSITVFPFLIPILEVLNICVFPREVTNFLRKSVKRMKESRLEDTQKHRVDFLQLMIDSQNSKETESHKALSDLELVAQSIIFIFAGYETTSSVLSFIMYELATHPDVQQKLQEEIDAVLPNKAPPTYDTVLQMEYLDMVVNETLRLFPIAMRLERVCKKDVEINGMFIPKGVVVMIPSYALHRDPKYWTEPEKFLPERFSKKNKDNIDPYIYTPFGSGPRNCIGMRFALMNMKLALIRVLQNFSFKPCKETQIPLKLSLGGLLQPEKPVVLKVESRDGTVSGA

[6] = Drug uptake in Han Wistar rat muscle at 10 umol/kg, po administered via gavage measured 3 hrs post dose by LC/MS/MS analysis; format: ADME, organism-based, Muscle tissue; settings: read-out: Drug uptake
Method in brief: (§3)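 Fasted female Han Wistar rats were dosed by oral gavage as a Natrosol suspension. Animals were sacrificed 3 h later and plasma and tissues collected and frozen. Concentrations were measured by LC/MS/MS after acetonitrile precipitation.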

[7] = Drug uptake in Han Wistar rat brain at 10 umol/kg, po administered via gavage measured 3 hrs post dose by LC/MS/MS analysis; format: ADME, organism-based; settings: read-out: Drug uptake; method in brief: as §3
[8] = Modulation of gamma secretase in rat E18 cells assessed as inhibition of amyloid beta 42 production after 22 hrs by electrochemiluminescence assay; format: cell-based
Cytochrome P450 2D6 = Cytochrome P450 2D6 (Homo sapiens, UniProt P10635); experiment: Inhibition of CYP2D6 in human liver microsomes using dextromethorphan as substrate in presence of NADPH by LC-MS/MS analysis; format: ADME; method in brief: as §1
Sequence of Cytochrome P450 2D6 (P10635 whole entry): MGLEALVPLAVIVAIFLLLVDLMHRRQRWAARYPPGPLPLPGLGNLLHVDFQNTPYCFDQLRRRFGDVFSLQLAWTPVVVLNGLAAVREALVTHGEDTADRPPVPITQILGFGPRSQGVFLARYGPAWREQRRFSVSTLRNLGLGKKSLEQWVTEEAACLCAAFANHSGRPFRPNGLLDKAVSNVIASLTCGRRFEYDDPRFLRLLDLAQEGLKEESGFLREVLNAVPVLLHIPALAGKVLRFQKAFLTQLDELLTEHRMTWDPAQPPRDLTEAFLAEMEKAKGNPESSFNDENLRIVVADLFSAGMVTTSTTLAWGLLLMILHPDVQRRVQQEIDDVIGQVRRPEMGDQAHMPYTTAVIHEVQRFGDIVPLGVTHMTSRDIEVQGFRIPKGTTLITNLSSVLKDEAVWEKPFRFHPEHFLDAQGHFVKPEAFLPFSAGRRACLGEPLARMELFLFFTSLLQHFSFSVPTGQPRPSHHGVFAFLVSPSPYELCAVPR

Rattus norvegicus [9] = experiment: Decrease in total amyloid beta 42 levels in rat brain homogenate at 30 mg/kg, po measured after 3 hrs by electrochemiluminescence assay relative to control; design: scale not given: the % may be the effect or the level left; settings: in vivo
[10] = Mean residence time in Han Wistar rat at 1 umol/kg, iv administered as bolus by LC/MS/MS analysis; format: ADME, organism-based; settings: in vivo; method in brief: as §2
[11] = Clearance in Han Wistar rat at 1 umol/kg, iv administered as bolus by LC/MS/MS analysis; format: ADME, organism-based; settings: in vivo; method in brief: as §2
[12] = Drug uptake in Han Wistar rat plasma at 10 umol/kg, po administered via gavage measured 3 hrs post dose by LC/MS/MS analysis; format: ADME, organism-based; method in brief: as §3
[13] = Ratio of drug uptake in Han Wistar rat brain to plasma at 10 umol/kg, po administered via gavage measured 3 hrs post dose by LC/MS/MS analysis; format: ADME, organism-based; method in brief: as §3
[14] = Efflux ratio of apparent permeability from […] in MDCK cells expressing human MDR1 at 1 uM at pH 7.4; format: ADME, cell-based, Canis lupus familiaris; settings: dog, pH 7.4, 1 µM
Method in brief: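 MDCK-MDR1 monolayers, pH 7.4, 37°C; transport measured apical-to-basal and basal-to-apical from 1 µM initial donor concentration; apparent permeability coefficients derived for each direction, ratio taken.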

hERG (KCNH2) [15] = target: T1, hERG (KCNH2); experiment: Inhibition of human ERG at 10 uM by patch clamp assay relative to control
Rattus norvegicus [16] = experiment: Decrease in total amyloid beta levels in rat brain homogenate at 30 mg/kg, po measured after 3 hrs by electrochemiluminescence assay relative to control; design: scale not given: the % may be the effect or the level left; settings: in vivo
Rattus norvegicus [17] = experiment: In vivo modulation of gamma secretase in rat brain homogenate assessed as decrease in amyloid beta 42 levels at 30 mg/kg, po measured after 3 hrs by electrochemiluminescence assay relative to control; format: functional; design: scale not given: the % may be the effect or the level left
Method in brief: (§4)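 Rats dosed orally with compound in 0.5% Natrosol/0.01% Tween 80, then anesthetized (Ketavet, Inactin i.p.) and decapitated 3 h later. Brain slices were homogenized in 20 mM Tris pH 8.5 + 0.2% Triton X-100 (5-fold v/w) and spun 1 h at 210,000 x g, 4°C. Aβ42 in the supernatant was read by MSD electrochemiluminescence with S-tag 4G8 detection.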

[18] = Protein binding in rat plasma at 1 uM after 5 hrs by equilibrium dialysis based LC-MS/MS analysis; format: ADME, cell-free; settings: read-out: PPB (converted)
Method in brief: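 Equilibrium dialysis: rat EDTA plasma spiked to 1 µM final, dialysed against PBS with dextran (pH 7.4) across a 5–10 kDa membrane. Run 5 h at 37°C; both sides analyzed by HPLC-MS/MS.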

Cytochrome P450 2C9 = Cytochrome P450 2C9 (Homo sapiens, UniProt P11712); experiment: Inhibition of CYP2C9 in human liver microsomes using diclofenac as substrate in presence of NADPH by LC-MS/MS analysis; format: ADME; method in brief: as §1
Sequence of Cytochrome P450 2C9 (P11712 whole entry): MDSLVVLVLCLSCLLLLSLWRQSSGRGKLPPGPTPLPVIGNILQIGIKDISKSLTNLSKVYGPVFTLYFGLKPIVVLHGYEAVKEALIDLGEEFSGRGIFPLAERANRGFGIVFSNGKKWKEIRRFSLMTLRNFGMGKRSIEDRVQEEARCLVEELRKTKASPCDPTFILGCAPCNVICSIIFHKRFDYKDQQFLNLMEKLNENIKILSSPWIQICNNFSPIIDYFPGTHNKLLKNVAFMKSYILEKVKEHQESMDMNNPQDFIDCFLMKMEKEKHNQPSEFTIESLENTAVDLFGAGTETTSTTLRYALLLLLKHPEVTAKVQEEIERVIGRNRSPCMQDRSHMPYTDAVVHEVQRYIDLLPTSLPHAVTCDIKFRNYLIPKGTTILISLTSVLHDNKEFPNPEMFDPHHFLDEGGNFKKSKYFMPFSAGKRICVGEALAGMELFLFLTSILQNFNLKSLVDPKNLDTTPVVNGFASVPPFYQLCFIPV

Rattus norvegicus [19] = experiment: In vivo modulation of gamma secretase in rat brain homogenate assessed as decrease in amyloid beta 42 levels at 25 mg/kg, po measured after 3 hrs by electrochemiluminescence assay relative to control; format: functional; design: scale not given: the % may be the effect or the level left; method in brief: as §4
[20] = Ratio of drug uptake in Han Wistar rat muscle to brain at 10 umol/kg, po administered via gavage measured 3 hrs post dose by LC/MS/MS analysis; format: ADME, organism-based; settings: in vivo
Method in brief: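 Fasted female Han Wistar rats given 10 µmol/kg orally; sacrificed 3 h post dose, tissues collected and frozen; samples acetonitrile-precipitated, supernatant diluted 1:100 and quantified by LC-ESI-MS/MS; muscle-to-brain concentration ratio.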

[21] = Apparent permeability from apical to basolateral side in MDCK cells expressing human MDR1 at 1 uM at pH 7.4; format: ADME, cell-based, Canis lupus familiaris; settings: dog, MDCK-MDR1, pH 7.4
Method in brief: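 MDCK-MDR1 monolayers; transport measured apical-to-basal and basal-to-apical at pH 7.4, 37°C, starting from 1 µM in the donor compartment; apparent permeability coefficients derived.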

Structure (SMILES): CCCCn1ncc2c1CCC(Nc1nc3c(-c4ccc(F)cc4C)cccn3n1)C2 (stereo not drawn)
pIC50 (Gamma-secretase [1]): 5.56

Structure (SMILES): CCc1nnn2c1CCC(Nc1nc3c(-c4ccc(F)cc4C)cccn3n1)C2 (stereo not drawn)
pIC50 (Gamma-secretase [1]): 6.13

Structure (SMILES): Cc1cc(F)ccc1-c1cccn2nc(NC3CCc4[nH]ncc4C3)nc12 (stereo not drawn)
pIC50 (Gamma-secretase [1]): 5.34

Structure (SMILES): CCn1ncc2c1CCC(Nc1nc3c(-c4ccccc4Cl)cccn3n1)C2 (stereo not drawn)
pIC50 (Gamma-secretase [1]): 7.22

Structure (SMILES): CCc1nnc2n1CCC(Nc1nc3c(-c4ccc(F)cc4C)cccn3n1)C2 (stereo not drawn)
pIC50 (Gamma-secretase [1]): 5.86

Structure (SMILES): CCCCCn1ncc2c1CCC(Nc1nc3c(-c4ccc(F)cc4C)cccn3n1)C2 (stereo not drawn)
pIC50 (Gamma-secretase [1]): < 4.52

Structure (SMILES): CCn1ncc2c1CCC(Nc1nc3c(-c4ccccc4)cccn3n1)C2 (stereo not drawn)
pIC50 (Gamma-secretase [1]): 7.15

Structure (SMILES): Cc1cc(F)ccc1-c1cccn2nc(NC3CCc4c(cnn4C(C)C)C3)nc12 (stereo not drawn)
pIC50 (Gamma-secretase [1]): 6.37

Second part, led by results:

pIC50 (Gamma-secretase [1]): 6.80
Structure (SMILES): CCn1ncc2c1CCC(Nc1nc3c(-c4ccccc4C)cccn3n1)C2 (stereo not drawn)

pIC50 (Gamma-secretase [1]): 6.92
Structure (SMILES): CCn1ncc2c1CCC(Nc1nc3c(-c4cnccc4OC)cccn3n1)C2 (stereo not drawn)

pIC50 (Gamma-secretase [1]): 7.05
Structure (SMILES): CCn1ncc2c1CCC(Nc1nc3c(-c4ccc(OC)nc4)cccn3n1)C2 (stereo not drawn)

pIC50 (Gamma-secretase [1]): 6.46
Structure (SMILES): CCn1ncc2c1CCC(Nc1nc3c(-c4cccnc4)cccn3n1)C2 (stereo not drawn)

pIC50 (Gamma-secretase [1]): 6.70
Structure (SMILES): CCn1ncc2c1CCC(Nc1nc3c(-c4cncc(C)c4)cccn3n1)C2 (stereo not drawn)

pIC50 (Gamma-secretase [1]): 8.05
Structure (SMILES): CCn1ncc2c1CC[C@@H](Nc1nc3c(-c4ccc(F)c(Cl)c4)cccn3n1)C2

pIC50 (Gamma-secretase [1]): 6.17
Structure (SMILES): CCn1ncc2c1CCC(Nc1nc3c(-c4cccnc4C)cccn3n1)C2 (stereo not drawn)

pIC50 (Gamma-secretase [1]): 6.70
Structure (SMILES): CCn1ncc2c1CCC(Nc1nc3c(-c4cncc(OC)c4)cccn3n1)C2 (stereo not drawn)

pIC50 (Gamma-secretase [2]): < 4.52
pIC50 (Cytochrome P450 2C19): 4.44
Cp(f) [4]: 30 nM
pIC50 (Cytochrome P450 2C8): 5.02
Vd [5]: 1.5 L/kg
pIC50 (Cytochrome P450 3A4): < 4.30
concentration at 3 h [6]: 2600 nM
concentration at 3 h [7]: 2990 nM
pIC50 [8]: 7.40
pIC50 (Cytochrome P450 2D6): < 4.30
Activity (Rattus norvegicus [9]): 3%
MRT [10]: 36 min
clearance [11]: 40 mL/min/kg
pIC50 (Gamma-secretase [1]): 7.40
concentration at 3 h [12]: 2680 nM
Kp at 3 h [13]: 1.1
Ratio [14]: 0.7
Activity (Rattus norvegicus [16]): 5%
fraction unbound at 5 h, 1 µM [18]: 0.012
pIC50 (Cytochrome P450 2C9): 4.60
Ratio [20]: 0.9
Papp A→B at 1 µM [21]: 78 ×10⁻⁶ cm/s
Structure (SMILES): CCn1ncc2c1CC[C@@H](Nc1nc3c(-c4ccc(F)cc4C)cccn3n1)C2
inhibition at 1 µM (hERG (KCNH2) [3]): 8%
inhibition at 10 µM (hERG (KCNH2) [15]): 39%
Activity (Rattus norvegicus [17]): 47%
Activity (Rattus norvegicus [19]): 53%

pIC50 (Gamma-secretase [1]): 6.17
Structure (SMILES): CCn1ncc2c1CCC(Nc1nc3c(-c4ccc(C)nc4)cccn3n1)C2 (stereo not drawn)

Source: ChEMBL document CHEMBL4118159, “Discovery of tetrahydroindazoles as a novel class of potent and in vivo efficacious gamma secretase modulators” (Bioorg Med Chem, 2018)
